In ChEMBL document CHEMBL1123986, “Oral absorption of cephalosporin antibiotics. 2. Expanded structure-activity relationships of 7-(arylacetamido)-3-substituted cephalosporins” (1988):
Values after ≈ are worked out from the molar mass of the structure shown.

Key:
Streptococcus pneumoniae [1] = assay: Minimum inhibitory concentration against Streptococcus pneumoniae; format: functional
Summary of the method: (§1)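 Agar dilution MIC in μg/mL. […] Organisms not run are marked not tested.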

Salmonella typhi [2] = assay: Minimum inhibitory concentration against Salmonella typhi; format: functional, Salmonella enterica subsp. enterica serovar Typhi; conditions: Salmonella enterica
[3] = Ratio of ED50 value evaluated in Staphylococcus aureus by po to sc administration; format: functional
Summary of the method: (§2)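 Oral/subcutaneous effective-dose ratio. Both routes were dosed in random-sex ICR mice of 19–21 g at 1 and 5 h after an intraperitoneal challenge of 50–500 LD50 from a frozen organism pool. Each route used five 2-fold dilution levels with eight mice per level, and the po value was divided by the sc value.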

[4] = Ratio of ED50 value evaluated in Streptococcus pneumoniae by po to sc administration; format: functional; summary of the method: as §2
[5] = Ratio of ED50 value evaluated in Streptococcus pyogenes by po to sc administration; format: functional; summary of the method: as §2
Streptococcus pneumoniae [6] = assay: Efficacy against mouse infections caused by S. Pneumoniae measured as Minimum inhibitory concentration
Klebsiella aerogenes = assay: Minimum inhibitory concentration against Enterobacter aerogenes; format: functional; summary of the method: as §1
Escherichia coli = assay: Minimum inhibitory concentration against Escherichia coli; format: functional; summary of the method: as §1
Haemophilus influenzae [7] = assay: (§3) Minimum inhibitory concentration against Haemophilus influenzae; format: functional; summary of the method: as §1
Haemophilus influenzae [8] = assay: as §3; format: functional; summary of the method: as §1; remark: listed apart in the source
Klebsiella pneumoniae [9] = assay: Minimum inhibitory concentration against Klebsiella pneumoniae; format: functional; summary of the method: as §1
Mus musculus [10] = assay: (§4) Effective dose administered orally (po) to 19-21-g random sex ICR mice at 1 hr and 5 hr intervals after intraperitoneal Staphylococcus aureus; format: functional
Summary of the method: (§5)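 Mouse protection: random-sex ICR mice, 19–21 g, challenged intraperitoneally from a frozen organism pool giving 50–500 LD50 per challenge dose. Drug given sc or po at 1 and 5 h post-infection. Five 2-fold dilution levels per compound, eight mice per dilution.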

Mus musculus [11] = assay: (§6) Effective dose administered subcutaneously (sc) to 19-21-g random sex ICR mice at 1 hr and 5 hr intervals after intraperitoneal administration of Streptococcus pneumoniae; format: functional; summary of the method: as §5
Staphylococcus aureus [12] = assay: Minimum inhibitory concentration against Staphylococcus aureus; format: functional; summary of the method: as §1
Salmonella typhi [13] = assay: Minimum inhibitory concentration by agar dilution method against Salmonella typhi; format: functional, Salmonella enterica subsp. enterica serovar Typhi; conditions: Salmonella enterica
Mus musculus [14] = assay: (§7) Effective dose administered orally (po) to 19-21-g random sex ICR mice at 1 hr and 5 hr intervals after intraperitoneal administration of Streptococcus pneumoniae; format: functional; summary of the method: as §5
Mus musculus [15] = assay: (§8) Effective dose administered subcutaneously (sc) to 19-21-g random sex ICR mice at 1 hr and 5 hr intervals after intraperitoneal administration of Staphylococcus aureus; format: functional; summary of the method: as §5
Mus musculus [16] = assay: (§9) Effective dose administered orally (po) to 19-21-g random sex ICR mice at 1 hr and 5 hr intervals after intraperitoneal Streptococcus pyogenes; format: functional; summary of the method: as §5
Streptococcus pyogenes [17] = assay: Minimum inhibitory concentration against Streptococcus pyogenes; format: functional; summary of the method: as §1
Mus musculus [18] = assay: (§10) Effective dose administered subcutaneously (sc) to 19-21-g random sex ICR mice at 1 hr and 5 hr intervals after intraperitoneal administration of Streptococcus pyogenes; format: functional; summary of the method: as §5
Staphylococcus aureus [19] = assay: Efficacy against mouse infections caused by Staphylococcus aureus measured as Minimum inhibitory concentration
Streptococcus pyogenes [20] = assay: Efficacy against mouse infections caused by Streptococcus pyogenes measured as Minimum inhibitory concentration
Haemophilus influenzae [21] = assay: Minimum inhibitory concentration by agar dilution method against Haemophilus influenzae (beta lactamase(-)); format: functional; summary of the method: as §1
Klebsiella pneumoniae [22] = assay: Minimum inhibitory concentration by agar dilution method against Klebsiella pneumoniae; format: functional; summary of the method: as §1
Staphylococcus aureus [23] = assay: as §4; format: functional; summary of the method: as §5
Streptococcus pneumoniae [24] = assay: as §6; format: functional; summary of the method: as §5
Streptococcus pneumoniae [25] = assay: Efficacy against mouse infections caused by S. Pneumoniae measured as Minimum inhibitory concentration; format: functional
Streptococcus pneumoniae [26] = assay: as §7; format: functional; summary of the method: as §5
Staphylococcus aureus [27] = assay: as §8; format: functional; summary of the method: as §5
Staphylococcus aureus [28] = assay: Efficacy against mouse infections caused by Staphylococcus aureus measured as Minimum inhibitory concentration; format: functional
Streptococcus pyogenes [29] = assay: as §9; format: functional; summary of the method: as §5
Streptococcus pyogenes [30] = assay: Efficacy against mouse infections caused by Streptococcus pyogenes measured as Minimum inhibitory concentration; format: functional
Streptococcus pyogenes [31] = assay: as §10; format: functional; summary of the method: as §5
Haemophilus influenzae [32] = assay: Minimum inhibitory concentration by agar dilution method against (beta lactamase(+); format: functional; summary of the method: as §1
Haemophilus influenzae [33] = assay: Minimum inhibitory concentration by agar dilution method against Haemophilus influenzae (beta lactamase(-); format: functional; summary of the method: as §1
Mus musculus [34] = assay: Effective dose administered orally (po) to 19-21-g random sex ICR mice at 1 hr and 5 hr intervals after intraperitoneal Streptococcus pneumoniae; format: functional; summary of the method: as §5

Row | Compound | MIC (Streptococcus pneumoniae [1]) [µg/mL] | MIC (Salmonella typhi [2]) [µg/mL] | Ratio [3] | Ratio [4] | Ratio [5] | MIC (Streptococcus pneumoniae [6]) [µg/mL] | MIC (Klebsiella aerogenes) [µg/mL] | MIC (Escherichia coli) [µg/mL] | MIC (Haemophilus influenzae [8]) [µg/mL] | MIC (Klebsiella pneumoniae [9]) [µg/mL] | ED50 (Mus musculus [10]) [mg/kg] | MIC (Staphylococcus aureus [12]) [µg/mL] | MIC (Streptococcus pyogenes [17]) [µg/mL] | further results
1 | Nc1nc(CC(=O)N[C@@H]2C(=O)N3C(C(=O)O)=C(Cl)CS[C@H]23)cs1 | 0.25 (≈ 0.667 µM) | 0.25 (≈ 0.667 µM) | 4.5 | 1.4 | 0.7 | 0.5 (≈ 1.33 µM) | – | – | – | – | – | – | – | –
2 | O=C(Cc1csc2ccccc12)N[C@@H]1C(=O)N2C(C(=O)O)=C(Cl)CS[C@H]12 | – | 128 (≈ 313 µM) | 2.4 | 2.4 | 1.4 | – | – | – | – | – | – | – | – | –
3 | O=C(CSc1cc(Cl)ccc1Cl)N[C@@H]1C(=O)N2C(C(=O)O)=C(Cl)CS[C@H]12 | < 0.008 | – | 5.9 | – | 2.6 | 0.015 (≈ 0.0331 µM) | > 128 | 32 (≈ 70.5 µM) | 1 (≈ 2.2 µM) | 32 (≈ 70.5 µM) | 7.7 | 0.03 (≈ 0.0661 µM) | < 0.008 | MIC (Haemophilus influenzae [7]): 1 µg/mL (≈ 2.2 µM); ED50 (Mus musculus [11]): 6.3 mg/kg; MIC (Salmonella typhi [13]): 64 µg/mL (≈ 141 µM); ED50 (Mus musculus [14]): > 25 mg/kg; ED50 (Mus musculus [15]): 1.3 mg/kg; ED50 (Mus musculus [16]): 7.2 mg/kg; ED50 (Mus musculus [18]): 2.8 mg/kg; MIC (Staphylococcus aureus [19]): 0.03 µg/mL (≈ 0.0661 µM); MIC (Streptococcus pyogenes [20]): 0.125 µg/mL (≈ 0.275 µM)
4 | COC1=C(C(=O)O)N2C(=O)[C@@H](NC(=O)Cc3csc4ccccc34)[C@H]2SC1 | 0.5 (≈ 1.24 µM) | > 128 | 2 | – | – | – | > 128 | > 128 | 0.5 (≈ 1.24 µM) | – | – | 0.25 (≈ 0.618 µM) | 0.25 (≈ 0.618 µM) | MIC (Haemophilus influenzae [21]): 8 µg/mL (≈ 19.8 µM); MIC (Klebsiella pneumoniae [22]): > 128 µg/mL; ED50 (Staphylococcus aureus [23]): 2.8 mg/kg; ED50 (Streptococcus pneumoniae [24]): > 10 mg/kg; MIC (Streptococcus pneumoniae [25]): 0.5 µg/mL (≈ 1.24 µM); ED50 (Streptococcus pneumoniae [26]): > 10 mg/kg; ED50 (Staphylococcus aureus [27]): 1.4 mg/kg; MIC (Staphylococcus aureus [28]): 0.5 µg/mL (≈ 1.24 µM); ED50 (Streptococcus pyogenes [29]): > 10 mg/kg; MIC (Streptococcus pyogenes [30]): 0.25 µg/mL (≈ 0.618 µM); ED50 (Streptococcus pyogenes [31]): > 10 mg/kg
5 | Nc1nc(CC(=O)N[C@@H]2C(=O)N3C(C(=O)O)=C(Cl)CS[C@H]23)c(-c2ccccc2)s1 | 0.03 (≈ 0.0665 µM) | > 128 | – | – | – | – | > 128 | > 128 | – | > 128 | – | 0.03 (≈ 0.0665 µM) | 0.03 (≈ 0.0665 µM) | MIC (Haemophilus influenzae [32]): 16 µg/mL (≈ 35.5 µM); MIC (Haemophilus influenzae [33]): 16 µg/mL (≈ 35.5 µM)
6 | CC1(C)S[C@@H]2[C@H](NC(=O)COc3ccccc3)C(=O)N2[C@H]1C(=O)O [PENICILLIN V] | – | – | 11 | 1.1 | 3.9 | – | – | – | – | – | 0.46 | – | – | ED50 (Mus musculus [34]): 2.3 mg/kg
